Results on one substance are retold here after publication PMC11913021 (Journal of Medicinal Chemistry, 2024).

The test system of test [1] is A549 cells. The experiment in a line: Transwell migration and invasion assay. It is filed as cell-based. In a few lines:
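Cells at 5 × 10^4 cells/ml in serum-free medium placed in 8 μm pore transwell chambers; for invasion the chambers were Matrigel-precoated. After 24 h, non-migrated cells were swabbed off. Cells on the underside were fixed in 4% PFA for 20 min, stained with crystal violet for 10 min, and counted by light microscopy.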

For the next test, the target named is T1, PLD1 (Homo sapiens, UniProt Q13393).
T1 sequence (Q13393 1-1074): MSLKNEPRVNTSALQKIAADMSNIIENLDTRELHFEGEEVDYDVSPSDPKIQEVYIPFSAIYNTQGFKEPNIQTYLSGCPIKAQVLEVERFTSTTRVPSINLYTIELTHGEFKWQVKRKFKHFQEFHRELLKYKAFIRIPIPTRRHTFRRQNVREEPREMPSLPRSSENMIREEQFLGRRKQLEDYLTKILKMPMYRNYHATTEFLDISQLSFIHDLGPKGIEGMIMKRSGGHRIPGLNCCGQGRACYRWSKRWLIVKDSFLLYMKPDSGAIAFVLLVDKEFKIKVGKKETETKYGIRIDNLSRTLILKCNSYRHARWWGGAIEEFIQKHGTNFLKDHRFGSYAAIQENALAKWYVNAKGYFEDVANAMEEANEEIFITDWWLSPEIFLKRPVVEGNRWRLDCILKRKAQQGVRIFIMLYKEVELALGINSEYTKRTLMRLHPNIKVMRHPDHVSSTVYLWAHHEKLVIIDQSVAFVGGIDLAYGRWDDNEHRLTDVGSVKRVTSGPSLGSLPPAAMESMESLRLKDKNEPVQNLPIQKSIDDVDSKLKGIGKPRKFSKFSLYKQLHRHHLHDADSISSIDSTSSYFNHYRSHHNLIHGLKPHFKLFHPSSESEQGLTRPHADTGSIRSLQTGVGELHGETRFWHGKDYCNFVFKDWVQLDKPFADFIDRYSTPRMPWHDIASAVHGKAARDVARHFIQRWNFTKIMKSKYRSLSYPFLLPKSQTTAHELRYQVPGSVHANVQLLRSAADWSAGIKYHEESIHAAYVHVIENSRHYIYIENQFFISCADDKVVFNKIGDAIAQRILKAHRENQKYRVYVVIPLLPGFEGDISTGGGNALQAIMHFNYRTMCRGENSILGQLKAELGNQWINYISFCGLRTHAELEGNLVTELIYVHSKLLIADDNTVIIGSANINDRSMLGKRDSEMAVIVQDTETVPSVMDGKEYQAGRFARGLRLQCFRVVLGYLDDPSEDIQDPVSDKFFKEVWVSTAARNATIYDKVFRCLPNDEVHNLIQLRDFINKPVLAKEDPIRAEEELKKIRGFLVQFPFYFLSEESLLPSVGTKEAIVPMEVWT
The test can be described thus: Drug affinity responsive target stability. As to conditions: DARTS with immunoblotting. It is filed as binding. A digest of the protocol: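 A549 cells lysed in buffer with protease and phosphatase inhibitors. Cleared supernatant incubated with test compound for 1 h at RT, then digested with Pronase for 10 min at RT. Digestion stopped with SDS loading buffer and boiling at 100 °C for 5 min. PLD1 was detected by immunoblot, with β-tubulin as control.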

Test [2] has as its system A549 cells. The experiment in a line: In vitro phagocytosis assay. Particulars: A549 cocultured with PMA-activated THP-1. It is filed as cell-based, human. A digest of the protocol: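 A549 cells treated with test compound for 48 h in RPMI with 10% FBS, then labelled with 1 μM CFSE. THP-1 cells were differentiated with PMA for 36 h, and 5 × 10^5 were co-incubated with equal CFSE-labelled cells in serum-free RPMI for 2 h. After Fc block and PerCP-Cy5.5 anti-CD11b staining (20 min, 4 °C), CFSE+CD11b+ cells were counted by flow cytometry in at least three independent experiments.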

The subject of test [3] is A549 cells. The experiment in a line: Ki67 staining proliferation assay. It is filed as cell-based.
The next test addresses T2, F614A mutant PLD1 (Homo sapiens, UniProt Q13393, F652A).
T2 sequence (Q13393 1-1036 isoform Q13393-2 F614A): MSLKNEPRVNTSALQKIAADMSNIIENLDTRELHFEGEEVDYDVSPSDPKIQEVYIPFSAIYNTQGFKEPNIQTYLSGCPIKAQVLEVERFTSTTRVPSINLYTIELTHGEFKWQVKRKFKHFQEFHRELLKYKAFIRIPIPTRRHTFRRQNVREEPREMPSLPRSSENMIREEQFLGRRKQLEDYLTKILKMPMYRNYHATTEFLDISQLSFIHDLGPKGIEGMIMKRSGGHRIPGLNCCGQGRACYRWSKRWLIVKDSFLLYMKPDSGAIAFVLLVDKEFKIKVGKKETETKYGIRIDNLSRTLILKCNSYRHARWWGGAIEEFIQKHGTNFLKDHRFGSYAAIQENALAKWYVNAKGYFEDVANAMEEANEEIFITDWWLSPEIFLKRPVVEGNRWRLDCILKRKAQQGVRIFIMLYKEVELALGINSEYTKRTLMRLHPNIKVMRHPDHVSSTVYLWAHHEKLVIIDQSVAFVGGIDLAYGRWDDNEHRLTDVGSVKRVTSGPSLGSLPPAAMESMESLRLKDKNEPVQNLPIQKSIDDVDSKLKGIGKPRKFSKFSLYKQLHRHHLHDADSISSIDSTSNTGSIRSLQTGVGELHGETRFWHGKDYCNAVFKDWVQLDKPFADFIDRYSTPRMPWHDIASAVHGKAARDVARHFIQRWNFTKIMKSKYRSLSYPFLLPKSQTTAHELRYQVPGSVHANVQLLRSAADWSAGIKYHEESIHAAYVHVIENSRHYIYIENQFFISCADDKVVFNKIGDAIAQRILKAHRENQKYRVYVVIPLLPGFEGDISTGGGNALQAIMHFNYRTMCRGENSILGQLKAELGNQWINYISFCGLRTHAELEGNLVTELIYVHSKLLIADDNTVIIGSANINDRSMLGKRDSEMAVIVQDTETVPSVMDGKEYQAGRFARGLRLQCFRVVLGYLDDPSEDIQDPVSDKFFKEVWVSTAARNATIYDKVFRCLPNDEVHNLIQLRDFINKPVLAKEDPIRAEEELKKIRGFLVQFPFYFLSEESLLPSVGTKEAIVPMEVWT
The experiment in a line: PLD activity assay in F614A mutant PLD1-transfected cells. It is filed as cell-based.

In the case of “N-(3,5-Bis(trifluoromethyl)phenyl)-3-(1H-indol-3-yl)propanamide [3r]”, in the test on A549 cells [1], the invasion result was “significantly inhibited” and the migration entry is listed as “significantly inhibited”. The “stability of PLD1 against Pronase” value at PLD1 is on record as “increased stability”. For the same substance, the “CD11b^+CFSE^+ macrophages (phagocytosis)” value in the test with A549 cells [2] was “significantly increased”. Moreover, the Ki67-positive proliferation result in the test with A549 cells [3] is “significantly inhibited”. The PLD activity result at F614A mutant PLD1 is recorded as “did not significantly inhibit”.
